In the library only some 4.7% were active in any assay of this set; here they are far more common.
HTR2A ag = activates the mouse 5-HT2A serotonin receptor; P35363; CHO-K1 mHTR2A beta-arrestin complementation, luminescence; percent of 30 µM serotonin response; AID 624169; activation, % at 7.6 µM; 0.66% of 360,000 active;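 active means activation above a run cutoff, the mean activation of all tested compounds plus 3 SD, cut at about 14% in these data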;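 further: 0% = plate median of compound wells and 100% = 30 µM serotonin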
Target sequence (P35363 whole entry, looked up): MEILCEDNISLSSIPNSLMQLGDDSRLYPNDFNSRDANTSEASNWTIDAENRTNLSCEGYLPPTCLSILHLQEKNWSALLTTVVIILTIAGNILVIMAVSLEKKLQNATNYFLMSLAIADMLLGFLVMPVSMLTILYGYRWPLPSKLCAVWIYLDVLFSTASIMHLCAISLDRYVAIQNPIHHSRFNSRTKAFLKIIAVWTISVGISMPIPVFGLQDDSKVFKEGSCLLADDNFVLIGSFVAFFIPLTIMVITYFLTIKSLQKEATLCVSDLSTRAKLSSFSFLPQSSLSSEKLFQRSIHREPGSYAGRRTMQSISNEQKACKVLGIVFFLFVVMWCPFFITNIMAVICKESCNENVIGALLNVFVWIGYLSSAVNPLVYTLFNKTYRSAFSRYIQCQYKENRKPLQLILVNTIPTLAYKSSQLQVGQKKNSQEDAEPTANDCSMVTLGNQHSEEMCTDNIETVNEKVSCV
MC4R barr agon = activates human MC4R beta-arrestin recruitment; U2OS MC4R beta-arrestin complementation, luminescence; percent of melanotan II response, DMSO zero; AID 540308; activation, % at 8.9 µM; 0.98% of 360,000 active;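 active means activation above a per-plate cutoff, the mean activation of sample wells on that plate plus 3 SD, cut at about 8% in these data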
AHR activator = activators of human aryl hydrocarbon receptor | P35869 | 2.5% of 320,000 active | AHR-responsive luciferase reporter cells, luminescence | activation, % at 5 µM; in the data active means activation above about 47%;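 further: 0% = vehicle wells and 100% = reference agonist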
GAA850 FXN act = frataxin GAA850 promoter activation; activation, % at 6 µM; HEK293 lucGAA850 FXN promoter luciferase reporter, 24 h; percent of 10 µM SAHA response; AID 540364; 0.56% of 360,000 active;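 active means activation above the average of all compounds screened plus 3 SD, cutoff fixed separately per campaign, cut at about 7.5% in these data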;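 further: 0% = DMSO wells and 100% = 10 µM SAHA wells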
MC4R antag cAMP = antagonists of human melanocortin 4 receptor (MC4R). P32245. MC4R-expressing cells, MTII-stimulated cAMP, LANCE TR-FRET. inhibition, % at 6.5 µM. 0.48% of 360,000 active. AID 540295;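 active means inhibition above its plate's cutoff, the mean of tested wells on that plate plus 3 SD, cut at about 29% in these data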;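 further: 0% = Melanotan II alone and 100% = Melanotan II plus saturating MCL0020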
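Assay system: U2OS cells stably expressing human melanocortin 4 receptor (MC4R) / Dosing: 6.5 µM / Timing: compound 30 min, challenge 1 h, detection 1 h / Measured by: Eu-cAMP/anti-cAMP TR-FRET, emission 671 nm / Replicates: singlicate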
AHR act cf = human AHR activation, confirmation. shares compounds with AHR activator. human cells, AHR-responsive luciferase reporter, luminescence. activation, % at 9 µM. 87% of 2,300 active; in the data active means activation above about 49%;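 further: HepG2 hepatoma cells carrying a DRE-driven firefly luciferase reporter; 0% = vehicle wells and 100% = reference agonist wells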
PXR counter = counter-screen for AHR activators: human PXR activators | shares compounds with AHR activator | cell-based PXR reporter, luciferase luminescence | activation, % at 11.6 µM | 88% of 2,300 active | AID 434939; in the data active means activation above about 11%;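 further: human hepatoma DPX-2 cells expressing full-length human PXR; 0% = DMSO and 100% = reference agonist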
The depositor's hits bear a star; . = not tested or not shown.

SMILES	HTR2A ag	MC4R barr agon	AHR activator	GAA850 FXN act	MC4R antag cAMP	AHR act cf	PXR counter
O=C(Oc1cccc(-c2cnc3ccccc3n2)c1)c1ccco1	-2	1	99*	2	-11	44	9
CCCCCOc1ccc(C(=O)Nc2ccc(N3CCOCC3)cc2N2CCOCC2)cc1	-8	0	1	2	3	.	.
C=C(C)CNC(=S)N/N=C(\C)c1ccc(-n2ccnc2)cc1	0	-2	94*	2	4	98*	36*
Cc1ccc(NC(=O)c2cc(-c3ccccc3)nn2-c2ccccc2)cc1	2	0	15	-2	19	.	.
CCn1c(=O)n(C)c2c(=O)n(C)c(=O)n(C)c21	5	-1	.	1	1	.	.
c1ccc(N2CCN(c3nc4cc5c(cc4s3)OCO5)CC2)cc1	-3	-1	1	2	0	.	.
C=CCn1c(O)c(N=NC(=S)Nc2ccccc2C)c2cc(S(=O)(=O)N3CCOCC3)ccc21	0	-3	-4	3	17	.	.
C#CCn1cc(/C=N/NC(=O)c2cc3ccccc3o2)c2ccccc21	-10	1	112*	2	0	87*	.
Clc1ccc(C2=Nc3cc(Cl)ccc3OC2)cc1	-4	0	104*	3	4	129*	6
Cc1cc(/C=N/n2c(COc3ccccc3C)nc3ccccc3c2=O)c(O)c([N+](=O)[O-])c1	2	-2	13	2	5	.	.
COc1ccc(-c2[nH]c(-c3ccc(C)cc3)nc2SCC(=O)NC2CCCC2)cc1	-9	-1	104*	-2	0	88*	86*
COCCCn1nnnc1SCC(=O)Nc1nc2ccccc2s1	0	-1	112*	0	9	101*	61*
COC(=O)/C(=C(O)\C=C\c1ccccc1[N+](=O)[O-])c1nc2ccccc2[nH]1	-5	4	92*	-2	19	113*	47*
Cc1cccc(NC(=S)N2CCN(C(=O)c3ccco3)CC2)c1C	6	1	-1	1	14	.	.
CSc1nsc(SCC(=O)Nc2nc3ccccc3s2)n1	2	1	80*	3	-2	53*	13*
COc1cccc(-n2c(SCC(=O)Nc3cc(C)on3)nc3c([nH]c4ccccc43)c2=O)c1	1	1	103*	-3	-5	103*	63*
COc1ccc(C2CCc3cc4c(cc3C2=NOC(C)=O)OCO4)cc1OC (stereo not given)	8	0	.	1	7	.	.
Cc1ccc2nc(SCC(=O)Nc3ncccn3)[nH]c2c1	-1	-2	32	0	16	.	.
Cc1ccnc(SCC(=O)c2ccc(Br)cc2)c1C#N	5	0	125*	6	-10	125*	93*
CN1CCN(CCCNC(=O)c2ccc(CS(=O)(=O)c3ccc(Br)cc3)o2)CC1	1	0	81*	1	-1	6	12*
CCc1ccc(OCC(=O)NNCC(=O)Nc2ccc(OC)cc2)cc1	1	-3	.	1	-4	.	.
Cc1ccc(C(=O)OCC(=O)Nc2sc3c(c2C#N)CCC3)cc1	-2	-1	-3	-1	3	.	.
COc1ccc(-c2cc3cc(OC)c(OC)cc3cn2)cc1OC	2	-1	-2	4	9	.	.
Cc1ccc2c(c1)c1nnc(SCC(=O)NC3CC3)nc1n2C	2	-1	79*	-2	5	100*	19*
Cc1ccc(Nc2n[nH]c(C)c2[N+](=O)[O-])c(C)c1	5	-4	132*	6	-7	127*	15*
SMILES	HTR2A ag	MC4R barr agon	AHR activator	GAA850 FXN act	MC4R antag cAMP	AHR act cf	PXR counter
c1cncc(-c2nc(-c3ccc4c(c3)OCO4)cs2)c1	-7	0	95*	4	1	80*	27*
C(=N\Nc1nc(Nc2ccccc2)nc(Nc2ccccc2)n1)/c1ccncc1	-2	6	28	-2	1	.	.
N=c1n(CC(=O)c2ccc(Br)cc2)c2ccccc2n1Cc1ccccc1	-1	0	124*	-3	0	81*	46*
Cn1c(O)c(N=NC(=O)C2COc3ccccc3O2)c2ccccc21 (stereo not given)	1	-1	33	1	-6	.	.
COc1ccc(NC(=O)CSCC(=O)N(C)Cc2ccc3c(c2)OCCO3)cc1	-4	-2	1	1	0	.	.
COc1ccc(C#Cc2ccc3c(c2)c(=O)c2ccccc2n3C)cc1	-6	-2	91*	2	6	103*	14*
N#C/C(=C\c1ccccc1)C(=O)NNS(=O)(=O)c1ccc(Br)cc1	1	-2	0	3	13	.	.
C=C1CCN([C@@H](CC(C)C)C(=O)Nc2nc3ccc(Cl)cc3s2)S(=O)(=O)c2ccccc21	-3	-1	1	1	19	.	.
COc1ccc(/C=C2\CCCC3C2=NN(C(=O)c2ccco2)C3c2ccc(OC)c(OC)c2)cc1OC (stereo not given)	5	-2	4	4	11	.	.
Cc1cccc2cc(C#N)c(SCCN3CCCCC3)nc12	.	.	81*	.	.	101*	48*
O=C(NNC(=S)Nc1cccc(Cl)c1)c1ccccc1OC(F)F	5	-2	85*	2	0	126*	27*
CC1(c2nnnn2-c2ccc3c(c2)OCCO3)CCC(=O)N1CCCN1CCOCC1 (stereo not given)	-2	.	.	.	.	.	.
COc1ccc(-c2nc3ccccc3s2)cc1O	-1	-1	82*	-4	7	76*	11*
Cc1cc2cc(CNC(=S)NC3CCCCC3)ccc2[nH]1	-6	-3	7	-1	11	.	.
Cc1ccc2[nH]c(C(=O)Nc3ccc(F)cc3)cc2c1	-4	1	11	3	-9	.	.
N/C(=N\c1nc2ccccc2o1)NC(=O)c1ccc(F)cc1	3	4	83*	6	-1	145*	30*
O=C1c2cccc3cccc(c23)C(=O)N1CCN1CCN(C(=S)Nc2ccccc2)CC1	7	0	98*	-2	8	101*	98*
C/C(=N\NC(=S)Nc1ccc(F)cc1)c1ccc2c(c1)OCCO2	0	-2	137*	-5	-7	84*	14*
Cc1ccc(C(O)c2ncc(-c3ccccc3C(F)(F)F)[nH]2)cc1F (stereo not given)	-2	0	.	-1	7	.	.
CCCc1nc2cc(C)c(Br)c(C)n2c1Cc1ccc(OC)cc1C	-2	.	.	.	.	.	.
O=C(N/N=C\c1ccc2c(c1)OCO2)c1cncc(Br)c1	-3	1	104*	0	15	80*	10*
CC(C)C(=O)Nc1nnc(NC(=S)Nc2ccccc2)s1	3	-2	104*	2	2	61*	21*
